The values that follow come from ChEMBL document CHEMBL4346697, “Probing structural requirements for human topoisomerase I inhibition by a novel N1-Biphenyl fluoroquinolone” (Eur J Med Chem, 2019).

In test [1] the target is T1, DNA topoisomerase 1 (Homo sapiens, UniProt P11387).
T1 sequence (P11387 whole entry): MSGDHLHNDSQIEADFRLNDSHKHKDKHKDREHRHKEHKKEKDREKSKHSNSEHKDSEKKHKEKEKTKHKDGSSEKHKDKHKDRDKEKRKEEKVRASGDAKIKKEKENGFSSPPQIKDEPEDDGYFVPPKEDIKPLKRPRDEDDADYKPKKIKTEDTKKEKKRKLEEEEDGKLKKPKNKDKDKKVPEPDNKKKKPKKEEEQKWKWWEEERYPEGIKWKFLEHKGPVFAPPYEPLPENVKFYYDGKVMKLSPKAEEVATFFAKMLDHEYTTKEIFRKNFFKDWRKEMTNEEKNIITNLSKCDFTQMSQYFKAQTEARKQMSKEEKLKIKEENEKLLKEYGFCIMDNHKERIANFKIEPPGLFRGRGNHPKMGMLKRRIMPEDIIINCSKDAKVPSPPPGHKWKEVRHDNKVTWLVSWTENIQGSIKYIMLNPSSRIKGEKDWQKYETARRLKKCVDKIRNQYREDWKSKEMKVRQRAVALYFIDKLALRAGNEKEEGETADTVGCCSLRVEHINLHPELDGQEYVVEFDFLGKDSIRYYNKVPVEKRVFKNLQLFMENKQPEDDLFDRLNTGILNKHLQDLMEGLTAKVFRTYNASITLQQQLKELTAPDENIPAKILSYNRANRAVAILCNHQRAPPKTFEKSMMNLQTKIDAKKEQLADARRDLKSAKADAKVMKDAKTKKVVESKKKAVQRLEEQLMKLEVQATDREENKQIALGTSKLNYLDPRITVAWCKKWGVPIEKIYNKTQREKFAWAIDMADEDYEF
Kind of test: Inhibition of human topoisomerase 1 using supercoiled pBR322 plasmid DNA as substrate after 15 mins by ethidium bromide staining based agarose gel electrophoresis method. In short, it runs like this:
(§1)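 hTopo I (1 unit) relaxed 0.3 μg supercoiled plasmid in 50 mM Tris-HCl pH 7.5, 100 mM NaCl, 10 mM MgCl2, 1 mM DTT, 50 μg/ml BSA with varied compound concentrations, at 37°C for 15 min.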

For test [2], the target named is T2, DNA topoisomerase 1 (Homo sapiens) (UniProt P11387).
T2 sequence (whole entry): T1 sequence (P11387 whole entry)
The test can be described thus: Inhibition of human topoisomerase 1 at 200 uM using supercoiled pBR322 plasmid DNA as substrate after 15 mins by ethidium bromide staining based agarose gel electrophoresis method relative to control. The gist of the method: as §1

Test [3] in a line: Binding affinity to d(CCTTACGTGCATAGTCATTCATGACCG) dsDNA (unknown origin) assessed as bathochromic shift at 25 uM by fluorescence spectra analysis. In short, it runs like this:
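The 27-bp duplex was made by annealing complementary strands 1:1 at 95°C for 2 min, then cooling to room temperature. Compound at 25 μM, with dsDNA at 0–200 μM, in 10 mM Tris-HCl pH 7.4 at room temperature; DMSO ≤5% final. Spectra and intensity were read after blank subtraction, normalized to the no-DNA signal; technical replicates, n=3.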

Test [4] concerns Calf thymus DNA. Kind of test: Binding affinity to calf thymus DNA assessed as bathochromic shift at 25 uM by fluorescence spectra analysis. The test is classed as nucleic-acid assay. The settings on record: Bos taurus. In short, it runs like this:
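Compound at 25 μM, with calf thymus DNA at 0 or 400 μM, in 10 mM Tris-HCl pH 7.4 at room temperature; final DMSO ≤5%. Emission spectra were recorded from 320–600 nm to look for a bathochromic shift. DNA was dissolved in the same buffer, checked by A260/A280 (1.8–1.9) and quantified at 260 nm (ε 6600 M−1 cm−1 per nucleotide).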

For test [5], the system named is Panel NCI-60 (60 carcinoma cell lines). The test can be described thus: Antiproliferative activity against human NCI60 cells. The test is classed as functional.

Activity calls are given as the source filed them. The calls are words filed in the database; no cut-off is given here. A value given as a limit tells only on which side of the number the result lay.

Usually IC50 stands for the concentration at which inhibition is half-maximal. Low values mean greater potency in that assay, high ones weaker potency in that assay. In turn, `CN[C@@H]1CCN(c2c(F)cc3c(=O)c(C(=O)O)cn(Cc4ccc(-c5ccccc5)cc4)c3c2OC)C1` showed an IC50 in test [1] of 57.7 µM. On the same count and under the same terms, the value for `O=C(O)c1cn(Cc2ccc(-c3ccccc3)cc2)c2cc(NC[C@H]3CCNC3)c(F)cc2c1=O` was 100 µM; that for `O=C(O)c1cn(Cc2ccc(-c3ccccc3)cc2)c2cc(N3CC4CNCC4C3)c(F)cc2c1=O` (centres undefined) was 33.3 µM.

Broadly, the inhibition is how much of the control response was suppressed. `CNCCCCNc1c(F)cc2c(=O)c(C(=O)O)cn(Cc3ccc(-c4ccccc4)cc3)c2c1OC` displayed an IC50 in test [1] greater than 200 µM. The molecule also gave an inhibition in test [2] of 10%. Turning to `NC[C@@H]1CCN(c2cc3c(cc2F)c(=O)c(C(=O)O)cn3Cc2ccc(-n3cccn3)cc2)C1`, in test [1], the midpoint of inhibition, the IC50, lay at 91.6 µM. For the molecule `CNC(=O)c1cn(Cc2ccc(-c3ccccc3)cc2)c2c(OC)c(NC)c(F)cc2c1=O`, in test [2], the inhibition entry was “inactive”. With `CNCCNc1cc2c(cc1F)c(=O)c(C(=O)O)cn2Cc1ccc(-c2ccccc2)cc1`, the 50% inhibitory concentration (IC50) in test [1] was greater than 200 µM. Moreover, the inhibition in test [2] was determined as 10%. `COc1c(N2CC[C@@H](CN)C2)c(F)cc2c(=O)c(C(=O)O)cn(Cc3ccc(-c4ccc(F)cc4)cc3)c12`: the IC50 in test [1] came out at 60.9 µM.

In the case of `CC(c1nc(-c2ccncc2)no1)n1cc(C(=O)O)c(=O)c2cc(F)c(N3CC[C@@H](CN)C3)cc21` (some centres undefined), the half-maximal inhibitory concentration (IC50) in test [1] is greater than 200 µM. Besides, the inhibition in test [2] was found to be 10%. For `COc1c(N2CC[C@@H](CO)C2)c(F)cc2c(=O)c(C(=O)O)cn(Cc3ccc(-c4ccccc4)cc3)c12`, in that order: greater than 200 µM and 10%. The molecule `NC[C@@H]1CCN(c2cc3c(cc2F)c(=O)c(C(=O)O)cn3Cc2nc(-c3ccncc3)no2)C1` registered an IC50 in test [1] greater than 200 µM. The same molecule yielded an inhibition in test [2] of 10%. Usually GI50 stands for the concentration giving 50% growth inhibition. Read a high GI50 as lower sensitivity of the cells. `COc1c(N2CC[C@@H](CN)C2)c(F)cc2c(=O)c(C(=O)O)cn(Cc3ccc(-c4ccccc4)cc3)c12`: the result in test [3] and in test [4] was inactive. Besides, the 50% growth inhibitory concentration (GI50) in test [5] was found to be 1.9 µM. As to `O=C(O)c1cn(Cc2ccc(-c3ccccc3)cc2)c2cc(NC[C@@H]3CCNC3)c(F)cc2c1=O`, the half-inhibitory concentration (IC50) in test [1] is 104 µM. The same measure, in the same setting: then `CNCCCCNc1cc2c(cc1F)c(=O)c(C(=O)O)cn2Cc1ccc(-c2ccccc2)cc1`, with 88.3 µM.

Turning to `NCCNc1cc2c(cc1F)c(=O)c(C(=O)O)cn2Cc1ccc(-c2ccccc2)cc1`, the IC50 in test [1] turned out to be 72.8 µM. Same read-out and setting: then `CN[C@@H]1CCN(c2cc3c(cc2F)c(=O)c(C(=O)O)cn3Cc2ccc(-c3ccccc3)cc2)C1`, with 34.8 µM; and `COc1c(N2CC[C@@H](CN)C2)c(F)cc2c(=O)c(C(N)=O)cn(Cc3ccc(-c4ccccc4)cc3)c12`, with 184 µM; and `NC[C@@H]1CCN(c2ccc3c(=O)c(C(=O)O)cn(Cc4ccc(-n5cccn5)cc4)c3c2)C1`, with 61 µM.

With `COc1c(N2CC[C@@H](CN)C2)c(F)cc2c(=O)c(C(=O)O)cn(Cc3cc(-c4ccccc4)no3)c12`, the IC50 in test [1] came out at 178 µM. On the same count and under the same terms, then `CNC[C@@H]1CCN(c2cc3c(cc2F)c(=O)c(C(=O)O)cn3Cc2ccc(-c3ccccc3)cc2)C1`, with 168 µM. The same measure, in the same setting: then `CNCCCNc1cc2c(cc1F)c(=O)c(C(=O)O)cn2Cc1ccc(-c2ccccc2)cc1`, with 63.6 µM; and `N[C@@H]1CCN(c2cc3c(cc2F)c(=O)c(C(=O)O)cn3Cc2ccc(-c3ccccc3)cc2)C1`, with 63.6 µM. `COc1c(N2CC[C@@H](CN)C2)c(F)cc2c(=O)c(C(=O)O)cn(Cc3ccc4ccccc4c3)c12` yielded a concentration for 50% growth inhibition (GI50) in test [5] of 3.1 µM. With `O=C(O)c1cn(Cc2ccc(-n3cccn3)cc2)c2cc(N3CC4CNCC4C3)c(F)cc2c1=O` (centres undefined), the half-inhibitory concentration (IC50) in test [1] came out at 173 µM. Still for that read-out and setting: then `NC[C@@H]1CCN(c2ccc3c(=O)c(C(=O)O)cn(Cc4ccc(-c5ccccc5)cc4)c3c2)C1`, with 61.2 µM. `NC[C@@H]1CCN(c2cc3c(cc2F)c(=O)c(C(=O)O)cn3Cc2ccc(-c3ccccc3)cc2)C1` came in with a half-inhibitory concentration (IC50) in test [1] of 15.6 µM. Besides, the outcome in test [3] and in test [4] was inactive. `COc1c(NCCN)c(F)cc2c(=O)c(C(=O)O)cn(Cc3ccc(-c4ccccc4)cc3)c12` returned an IC50 in test [1] greater than 200 µM. Besides, the inhibition in test [2] stood at 10%. As to `O=C(O)c1cn(Cc2ccc(-n3cccn3)cc2)c2cc(NC[C@H]3CCNC3)c(F)cc2c1=O`, the IC50 in test [1] came out at 187 µM.

Take `CNCCCNc1c(F)cc2c(=O)c(C(=O)O)cn(Cc3ccc(-c4ccccc4)cc3)c2c1OC`: the IC50 in test [1] came to 101 µM. Turning to `NC[C@@H]1CCN(c2cc3c(cc2F)c(=O)c(C(=O)O)cn3Cc2ccc(-c3ccc(F)cc3)cc2)C1`, in test [1], the half-inhibitory concentration (IC50) came out at 69.6 µM. For the molecule `COc1c(F)c(F)cc2c(=O)c(C(=O)O)cn(Cc3ccc(-c4ccccc4)cc3)c12`, the inhibition result in test [2] was “inactive”. Regarding `COc1c(N2CC[C@@H](N)C2)c(F)cc2c(=O)c(C(=O)O)cn(Cc3ccc(-c4ccccc4)cc3)c12`, the concentration for half-maximal inhibition (IC50) in test [1] came to 92.2 µM. The same measure, in the same setting: then `NC[C@@H]1CCN(c2cc3c(cc2F)c(=O)c(C(=O)O)cn3Cc2cc(-c3ccccc3)no2)C1`, with 58.3 µM. As for `COc1c(N2CC[C@@H](CN)C2)c(F)cc2c(=O)c(C(=O)O)cn(Cc3ccc(-n4cccn4)cc3)c12`, the half-inhibitory concentration (IC50) in test [1] is greater than 200 µM. In test [2], this molecule displayed an inhibition of 10%. In test [1], `COc1c(N2CC[C@@H](CN)C2)c(F)cc2c(=O)c(C(=O)NO)cn(Cc3ccc(-c4ccccc4)cc3)c12` displayed an IC50 of 35.9 µM.

In turn, `O=C(O)c1cn(Cc2ccc(-c3ccccc3)cc2)c2cc(N3C[C@H]4CCNC[C@H]4C3)c(F)cc2c1=O` registered an IC50 in test [1] of 61 µM.

Consider `CNC[C@@H]1CCN(c2c(F)cc3c(=O)c(C(=O)O)cn(Cc4ccc(-c5ccccc5)cc4)c3c2OC)C1`, for which the concentration for half-maximal inhibition (IC50) in test [1] came to 155 µM. In test [1], `COc1c(N2CC[C@@H](N)C2)c(F)cc2c(=O)c(C(=O)O)cn(Cc3ccc(-c4ccc(F)cc4)cc3)c12` returned a half-maximal inhibitory concentration (IC50) of 58.6 µM. `CNC[C@@H]1CCN(c2cc3c(cc2F)c(=O)c(C(=O)O)cn3Cc2ccc(-n3cccn3)cc2)C1` registered an IC50 in test [1] greater than 200 µM. This molecule displayed an inhibition in test [2] of 10%. `COC(=O)c1cn(Cc2ccc(-c3ccccc3)cc2)c2c(OC)c(N3CC[C@@H](CN)C3)c(F)cc2c1=O`: inhibition in test [1] was half-maximal at 71.4 µM (IC50).

Take `COc1c(N2CC[C@@H](C(N)=O)C2)c(F)cc2c(=O)c(C(=O)O)cn(Cc3ccc(-c4ccccc4)cc3)c12`: in test [1], the half-inhibitory concentration (IC50) was greater than 200 µM. In addition, the inhibition in test [2] came out at 10%.

`CNCCNc1c(F)cc2c(=O)c(C(=O)O)cn(Cc3ccc(-c4ccccc4)cc3)c2c1OC` came in with an IC50 in test [1] greater than 200 µM. This molecule showed an inhibition in test [2] of 10%.

On to `CNC(=O)c1cn(Cc2ccc(-c3ccccc3)cc2)c2c(OC)c(N3CC[C@@H](CN)C3)c(F)cc2c1=O`, for which, in test [1], the IC50 stood at 82.1 µM.

`O=C(O)c1cn(Cc2ccc(-n3cccn3)cc2)c2cc(N3C[C@H]4CCNC[C@H]4C3)c(F)cc2c1=O` had an IC50 in test [1] of 31.3 µM.

In the case of `O=C(O)c1cn(Cc2ccc(-n3cccn3)cc2)c2cc(NC[C@@H]3CCNC3)c(F)cc2c1=O`, the inhibition in test [2] is 10%.
